Measurements as given in paper PMC3438513 (Cancer research, 2012).
“And” between values parts separate entries of the source, which are not always exact repeats. Equal entries are not always repeated. Where two headings read alike, the source gives them in different places.

Legend:
mouse CD1d = molecular target: T1, mouse CD1d (Mus musculus, UniProt P11609); type: binding; settings: competitor of Biotinyl PE (2 μg/mL), CD1d dimer
T1 sequence (P11609 22-305 limits assumed): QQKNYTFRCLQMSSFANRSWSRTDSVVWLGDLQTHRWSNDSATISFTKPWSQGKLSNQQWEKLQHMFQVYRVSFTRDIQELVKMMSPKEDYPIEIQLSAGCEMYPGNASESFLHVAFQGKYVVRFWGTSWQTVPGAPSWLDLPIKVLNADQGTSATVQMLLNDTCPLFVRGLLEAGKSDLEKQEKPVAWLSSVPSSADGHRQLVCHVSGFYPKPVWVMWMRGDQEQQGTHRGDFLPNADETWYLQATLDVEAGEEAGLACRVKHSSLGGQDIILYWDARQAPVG
T1 sequence (P01887 21-119 partner): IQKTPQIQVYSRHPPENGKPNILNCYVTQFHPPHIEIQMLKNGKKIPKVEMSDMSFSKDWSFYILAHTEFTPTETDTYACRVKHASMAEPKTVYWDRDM
Summary of the method: (§1)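 Plates coated with goat anti-mouse IgG Fc-gamma antibody, then washed three times with PBS/Tween. Added human or mouse CD1d-Ig dimer (5 μg/mL) mixed with competitor lipid and 18:1 biotinyl-PE (2 μg/mL) in PBS. Bound biotinyl-PE detected with HRP-avidin. Biotinyl-PE Kd obtained by titration without competitor, fitted to Y = (Bmax*X)/(Kd + X). Competitor constants derived by curve fitting.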

human CD1d = human CD1d (Homo sapiens, UniProt P15813); type: binding
Summary of the method: as §1

NKT cells = test: Staining of NKT cells with lipid-loaded CD1d-Ig dimers; type: cell-based; settings: human and mouse CD1d-Ig dimers loaded overnight
Summary of the method: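 Human or mouse CD1d-mouse IgG dimer (1 μg) loaded overnight at 37°C with 1.4 μg lipid or ascites in 50 μL PBS. Used to stain 2 × 10^5 NKT cells on ice for 30 min. Cells washed twice in PBS/5% FBS, then stained with PE rat anti-mouse IgG1 (A85-1) on ice for 30 min; anti-human CD3ε-APC added for human cells. Analysed by flow cytometry.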

[1] = system: α-GalCer-induced NKT cell activation; test: In vivo α-GalCer-induced serum cytokine production; parameters: species or system C57BL/6 mice; settings: 1 μg α-GalCer intravenously
Summary of the method: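 C57BL/6 mice, 6–8 weeks old, kept pathogen-free. Given α-GalCer 1 μg intravenously, with or without the test ganglioside at several concentrations. Serum taken at 2, 6, 12, 24, 48 and 72 h. IFN-γ measured by sandwich ELISA on two dilutions of pooled sera, reported as mean ± SD.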

[2] = system: CD1d-mediated activation of NKT cells (hybridomas DN32.D3, N38-3C3, N37-1A12); type: cell-based, mouse; settings: 4 h
Summary of the method: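 APCs were L cells stably transfected with WT cd1d1 cDNA. Treated with test ganglioside at increasing concentrations for 4 h at 37°C, washed extensively with PBS, then cocultured with hybridomas DN32.D3, N37-1A12 and N38-3C3 for 20–24 h at 37°C. IL-2 measured by sandwich ELISA. Triplicates, mean ± SEM; experiment repeated three times.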

canonical NKT cell = settings: high concentrations; ref [9], [24]; cited from earlier work

For `CCCCCCCC/C=C\CCCCCCCC(=O)OC[C@H](COP(=O)(O)OCCNC(=O)CCCCCN)OC(=O)CCCCCCC/C=C\CCCCCCCC` [18:1 PE lipid, 1,2-Dioleoyl-sn-Glycero-3-Phosphoethanolamine-N-(hexanoylamine)], the IC50 (mouse CD1d; read-out: IC50 in mCD1d) was 843 ± 181 nM and the IC50 (human CD1d; read-out: IC50 in hCD1d, competitor of Biotinyl PE (2 μg/mL), CD1d dimer) was 882 ± 125 nM.

For `CCCCCCCCCCCCCCCCCCCCCCCCCC(=O)N[C@@H](CO[C@H]1O[C@H](CO)[C@H](O)[C@H](O)[C@H]1O)[C@H](O)[C@H](O)CCCCCCCCCCCCCC` [α-GalCer, α-galactosylceramide], the “binding of lipid-loaded CD1d-Ig dimers to NKT cells” value (NKT cells) was “bound to NKT cells”, the IC50 (mouse CD1d; IC50 in mCD1d) was 95 nM and 95.1 nM and the “time at which serum IFN-γ production was detectable” value [1] was 2 h. For the same compound, the “time of peak serum IFN-γ production” value [1] was 24 h, the “time of return of serum IFN-γ to baseline” value [1] was ≤ 48 h and the IC50 (human CD1d) was 84 ± 10 nM.

In the case of GT1b, the “inhibition of CD1d-mediated activation of NKT cells” value ([2]; increasing doses of purified ganglioside, IL-2 (Fig 3A-C)) is reported as “Only GD3 inhibited”.

For gangliotriaosylceramide [Gg3Cer], the “reduction in NKT cell activation” value ([2]; gangliosides 5μg/ml, IL-2 (Fig 3D)) is listed as “only incubation with GD3 resulted in a significant reduction” and the “inhibition of canonical NKT cell activation” value (canonical NKT cell) is listed as “inhibit canonical NKT cell activation when used at high concentrations”.
